Rows were chosen to be rich in hits. Some 2.5% of all compounds tested hit in one or more screens of this group.
SENP8 block-1: SENP8 (human) protease inhibition | Q96LD8 | recombinant SENP8, Nedd8 substrate fluorescence | inhibition, % at 20 µM | 360,000 tested, 0.64% active | AID 602440; in the data active means inhibition mostly above about 40%, no sharp cut-off; inactive means mostly below about 27%
Target sequence (Q96LD8 whole entry, looked up): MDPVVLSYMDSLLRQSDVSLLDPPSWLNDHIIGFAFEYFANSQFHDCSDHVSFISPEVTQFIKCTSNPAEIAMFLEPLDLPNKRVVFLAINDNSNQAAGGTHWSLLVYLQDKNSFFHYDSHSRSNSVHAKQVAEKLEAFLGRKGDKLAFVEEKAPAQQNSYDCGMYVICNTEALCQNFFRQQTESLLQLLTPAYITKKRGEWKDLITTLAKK
SENP8 block-2: blocks the human protease SENP8; Q96LD8; purified SENP8, Z-RLRGG-aminoluciferin cleavage, luminescence; inhibition, % at 10 µM; 330,000 tested, 1.2% active; AID 2540; in the data active means inhibition above about 50%
SENP7 block: SENP7 protease inhibition; Q9BQF6; recombinant SENP7, Z-RLRGG-aminoluciferin luminescence, 40 min; inhibition, % at 5 µM; 330,000 tested, 1.5% active; AID 434973;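 active means inhibition above about 50% at the single test dose, limit read from the data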;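 further: plate controls were DMSO with enzyme for no effect and no enzyme buffer wells for full effect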
SENP1 FRET inh: inhibitors of human SENP1 SUMO protease catalytic domain; recombinant SENP1 catalytic domain, CyPet-SUMO1-YPet FRET cleavage; inhibition, % at 10 µM; 360,000 tested, 0.21% active; AID 624204;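 active means inhibition at least 30% at 10 µM, raw YFP signal under a set limit, fluorescence ratio 0.5 to 1.5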;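 further: 0% = enzyme with DMSO and 100% = no enzyme wells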
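Assay system – human recombinant His6-tagged SENP1 catalytic domain enzyme · Input – SENP1 enzyme, 20 pM final · Buffer or medium – Tris pH 8 buffer plus EDTA, NaCl, BME, BSA, NP40, catalase · Schedule – 50 min reaction at room temperature · Technique – FRET read of cyan and yellow fluorescence · Control set – no-enzyme wells low, DMSO-plus-enzyme wells high control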
SENP6 inh: SENP6 protease inhibition; inhibition, % at 10 µM; Recombinant SENP6 catalytic domain, aminoluciferin luminescence; 330,000 tested, 1.8% active; Q9GZR1; AID 2599;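 active means inhibition above about 50% at the single tested dose, limit read from the data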;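 further: plate controls were DMSO wells with enzyme for no effect and DMSO wells lacking enzyme for full effect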
SENP8 conf: confirmation of human SENP8 protease inhibitors; inhibition, % at 12.5 µM; Recombinant SENP8, Z-RLRGG-aminoluciferin luminescence, 60 min; 6,200 tested, 40% active; shares compounds with SENP7 block;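 active means mean inhibition across replicates above about 50%, limit read from the data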
SENP6 confirm: confirmation of human SENP6 protease inhibitors; shares compounds with SENP7 block; recombinant SENP6, Z-RLRGG-aminoluciferin luminescence; inhibition, % at 12.5 µM; 6,200 tested, 58% active
SENP7 confirm: human SENP7 inhibition, confirmed; inhibition, % at 12.5 µM; shares compounds with SENP7 block; recombinant SENP7, Z-RLRGG-aminoluciferin luminescence, 40 min; 6,200 tested, 69% active
Casp3 SENP sel: selectivity test for SENP inhibitors: human caspase-3 inhibition; shares compounds with SENP7 block; purified caspase-3, Z-DEVD-aminoluciferin luminescence, 60 min; inhibition, % at 12.5 µM; 6,200 tested, 60% active;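 active means mean inhibition above about 50%, limit read from the data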;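 further: plate controls were enzyme with DMSO for no effect and wells without caspase-3 for full effect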
Target sequence (P42574 28-227 limits assumed): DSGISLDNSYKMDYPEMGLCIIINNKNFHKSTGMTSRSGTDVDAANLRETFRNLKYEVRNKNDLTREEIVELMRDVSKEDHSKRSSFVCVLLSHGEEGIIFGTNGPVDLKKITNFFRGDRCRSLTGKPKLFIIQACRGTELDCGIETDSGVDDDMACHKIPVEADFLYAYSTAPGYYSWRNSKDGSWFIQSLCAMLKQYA
Luc interf: luminescence interference (SENP counter-screen); shares compounds with SENP7 block; Pre-incubated SENP8/Z-RLRGG-aminoluciferin, luciferase luminescence interference; inhibition, % at 12.5 µM; 6,200 tested, 39% active;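 active means mean inhibition above about 50% when retested at one dose, limit read from the data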;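 further: plate controls were DMSO wells with completed reaction for no effect and substrate without enzyme for full effect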
Active calls of the source: *; / = no result given.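 How the source made its calls, unless noted: active means mean inhibition above about 50% in the one-dose retest (limit read from the data); inactive means the rest.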

SMILES	SENP8 block-1	SENP8 block-2	SENP7 block	SENP1 FRET inh	SENP6 inh	SENP8 conf	SENP6 confirm	SENP7 confirm	Casp3 SENP sel	Luc interf
Cc1ccc(C(=O)N/N=C/c2ccc(-c3cccc(Cl)c3)o2)cn1	-436	-1	-6	0	-17	/	/	/	/	/
Cc1ccc(S(=O)(=O)Oc2cccc(/C=N/Nc3ccc(C(=O)O)cc3)c2)cc1	-140	88*	62*	-2	-5	14	96*	101*	18	90*
CCOC(=O)c1nnsc1NC(C)=O	10	-6	-3	-8	-1	/	/	/	/	/
O=[N+]([O-])c1ccc2oc(-c3ccccc3)nc2c1	0	39	77*	1	45	2	6	45	30	2
O=C(Nc1cccnc1)c1cc(-c2ccc(Cl)cc2Cl)on1	2	-4	64*	-1	15	18	20	17	18	8
O=C(CC1CCCC1)Nc1ccc(Br)cc1	8	-5	-2	1	-16	/	/	/	/	/
CC(=O)N1CCC(C(=O)Nc2cc(S(=O)(=O)N3CCCCC3)ccc2C)CC1	17	/	/	4	/	/	/	/	/	/
CS(=O)(=O)c1ccc(-c2cn3cc(C(=O)O)ccc3n2)cc1	-389	55*	58*	1	60*	10	66*	86*	36	56*
CCCCCC[n+]1ccccc1/C=C/c1ccc(N(C)C)cc1	34	/	/	31	/	/	/	/	/	/
CC(C)C[C@H]1CN(CCCC[C@H]2CNC(=O)C(=O)N2Cc2ccccc2)C(=O)C(=O)N1CCc1ccc(O)cc1	16	/	/	0	/	/	/	/	/	/
O=C(Nc1ccc(NC(=O)c2ccco2)c(Cl)c1)c1ccc2c(c1)OCCO2	-4	-19	10	3	4	/	/	/	/	/
CCNC(=O)CSc1nc2ccccc2c(=O)n1-c1cc(OC)ccc1OC	15	-5	2	2	-19	/	/	/	/	/
Cc1cc(C)c(OCC(=O)NCCCn2nc(C)cc2C)c(C)c1	10	-6	-1	1	9	/	/	/	/	/
O[C@H]1CN(CC2CCCCC2)[C@@H](c2ccc(Cl)cc2)C[C@@H]1n1cc(C2CC2)nn1	-2	/	/	-3	/	/	/	/	/	/
CCOC(=O)N1CCN(C(=O)Nc2ccc(NC(=O)N3CCN(C(=O)OCC)CC3)cc2)CC1	11	5	-9	0	-24	/	/	/	/	/
C/C(=N/NC(=O)CCc1ccccc1)c1ccc2c(c1)OCO2	5	-12	-7	2	-4	/	/	/	/	/
C=CCn1c(SCC(=O)Nc2cc(OC)c(NC(=O)c3ccco3)cc2OC)nnc1-c1ccncc1	-22	-12	-4	-2	-6	/	/	/	/	/
CCOC(=O)C1CCN(C(=O)c2cc3cc4ccc(C)cc4nc3o2)CC1	-111	-1	0	2	18	/	/	/	/	/
O=c1c(N2CCOCC2)coc2ccccc12	-1	-2	0	1	-6	/	/	/	/	/
CC1=NN(C(N)=S)C(=O)C1N=Nc1ccc([N+](=O)[O-])cc1 (centres undefined)	26	87*	89*	5	90*	26	5	-3	-4	-8
Cc1ccc(C(=O)c2coc3ccc(OCC(=O)O)cc23)cc1	19	33	29	0	66*	47	43	77*	78*	66*
CCCCN(C)C(=O)c1cc2cc3ccc(OC)cc3nc2o1	-287	65*	76*	0	80*	72*	71*	92*	85*	24
COc1ccc(C(=O)Nc2ccc3ccccc3c2)c(OC)c1	10	87*	91*	0	87*	91*	91*	98*	77*	72*
COc1ccc(N)c2c1C(=O)c1ccccc1C2=O	29	/	/	4	/	/	/	/	/	/
COCCN(C(=O)C1=COCCO1)c1c(N)n(CC(C)C)c(=O)[nH]c1=O	-10	-7	10	9	-3	/	/	/	/	/
SMILES	SENP8 block-1	SENP8 block-2	SENP7 block	SENP1 FRET inh	SENP6 inh	SENP8 conf	SENP6 confirm	SENP7 confirm	Casp3 SENP sel	Luc interf
COc1ccc(NC(=O)Nc2ccccc2C(N)=O)cc1	11	91*	96*	4	96*	-2	95*	102*	98*	89*
C=C1CCc2c([nH]c3ccc(OCC(C)C)cc23)C1=O	-279	8	-2	-15	95*	12	4	7	4	3
N=C(N)c1ccc(Cl)cc1	28	-4	-5	2	-24	/	/	/	/	/
Cc1cc(C(=O)COC(=O)c2cccnc2Cl)c(C)n1CC1CCCO1 (centres undefined)	9	90*	93*	1	90*	95*	96*	101*	98*	80*
COc1ccc(C(=O)COc2ccccc2C(=O)Nc2ccccc2)cc1	13	-8	-10	0	-10	/	/	/	/	/
O=C(COc1ccc(Cc2ccccc2)cc1)c1ccc(F)cc1	1	26	52*	2	60*	19	36	51*	25	11
CCOc1ccc(/C=N/Nc2ccccn2)cc1	10	91*	95*	-1	84*	63*	94*	102*	65*	12
[O-][n+]1cccc2ncc3cscc3c21	-46	1	2	-1	3	/	/	/	/	/
Clc1ccccc1-c1nnc(-c2cccs2)o1	-140	72*	80*	4	81*	75*	74*	92*	79*	55*
COc1ccc(C(=O)NCCCCCC(=O)N/N=C/c2ccco2)cc1OC	12	1	0	-2	-10	/	/	/	/	/
Nc1c(C(=O)Nc2cccc(F)c2)nnn1-c1ccc2c(c1)OCCO2	10	17	83*	4	43	14	23	94*	69*	13
O=C(O)c1ccc(N/N=C/c2cc(Br)cs2)cc1	-29	97*	100*	-30	99*	98*	99*	102*	46	97*
NC(COCc1ccccc1)c1csc(Nc2cc(NCCCO)ncn2)n1 (centres undefined)	-80	/	/	-67	/	/	/	/	/	/
O=C(O)c1ccc(/C=N/Nc2ccc(F)cc2F)cc1	-54	96*	99*	-18	101*	99*	100*	103*	98*	99*
COCCNC(=O)C1(C)CCCN(Cc2csc(-c3ccc(Cl)cc3)n2)C1 (centres undefined)	9	/	/	0	/	/	/	/	/	/
CCOC(=O)c1sc(NC(=O)c2ccccc2OC)nc1C	-113	98*	102*	3	97*	80*	70*	99*	63*	13

Screening results deposited in PubChem by Sanford-Burnham Center for Chemical Genomics.
